In ChEMBL document CHEMBL1122517, “2-Phenylindoles. Relationship between structure, estrogen receptor affinity, and mammary tumor inhibiting activity in the rat” (1984):
Several values for one entry are separate records, joined by “and”; a condition that tells them apart may be missing. Equal values may be shown once.

Tests used:
[1] = target: T1, Estrogen receptor (Mus musculus) (UniProt O08537+P19785); assay: Percentage inhibition of uterotrophic activity at 25 ug dose; assay type: functional
How it was run: (§1)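 Antiuterotrophic test in immature 19-day-old female NMRI mice (n=10), dosed sc on 3 consecutive days with 0.4 µg estrone per animal per day plus compound in olive oil. Uterine dry weight/body weight ×100 was read 24 h after the last dose. Inhibition % = 100 − [(E_S,T − E_V)/(E_S − E_V)]×100.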

Rattus norvegicus [2] = organism: Rattus norvegicus; assay: Percent unchanged DMBA-induced mammary carcinoma tumors in rats at 1.7 mg dose; assay type: functional
How it was run: (§2)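 Female Sprague-Dawley rats, 50 days old, given a single 20 mg DMBA dose in 1 mL olive oil by gavage. Rats were palpated twice weekly from day 30, and those without tumors by day 70 were discarded. Rats were randomized once tumor area exceeded 140 mm². Drug dose was per kg in olive oil (1 mL/kg) sc, single dose Mon–Thu and double dose Fri. Tumor area (caliper, two perpendicular axes) and body weight were measured twice weekly.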

Rattus norvegicus [3] = organism: Rattus norvegicus; assay: Change in DMBA-induced mammary carcinoma tumor area in rats at 5.1 mg dose; assay type: functional
How it was run: (§3)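 Female Sprague-Dawley rats got one 20 mg DMBA dose by gavage at 50 days old and were palpated twice weekly from day 30. Rats were randomized once tumor area exceeded 140 mm². Dose (per kg) was given sc in olive oil, once daily Monday to Thursday and doubled on Friday. Tumor area was taken from caliper measurements of two perpendicular axes, twice weekly. Change per animal is given as median % and range.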

[4] = target: T1, Estrogen receptor (Mus musculus); assay: Percentage inhibition of uterotrophic activity at 125 ug dose; assay type: functional; how it was run: as §1
Rattus norvegicus [5] = organism: Rattus norvegicus; assay: Percent unchanged DMBA-induced mammary carcinoma tumors in rats at 5.1 mg dose; assay type: functional; how it was run: as §2
Rattus norvegicus [6] = organism: Rattus norvegicus; assay: Complete remission (%) of DMBA-induced mammary carcinoma tumors in rats at 5.1 mg dose; assay type: functional
How it was run: (§4)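 DMBA-induced tumors in Sprague-Dawley rats, entered when tumor area exceeded 140 mm². Dose per kg was given sc in olive oil, daily Monday to Thursday with a double dose Friday. Tumors were measured by calipers twice weekly. Tumor number was counted at the start of the test. Complete remission meant the tumor was no longer palpable. Partial remission meant reduction to ≤50% of initial size. New tumor appearance was recorded.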

Rattus norvegicus [7] = organism: Rattus norvegicus; assay: Change in DMBA-induced mammary carcinoma tumor area in rats at 1.7 mg dose; assay type: functional; how it was run: as §3
Rattus norvegicus [8] = organism: Rattus norvegicus; assay: Formation of new DMBA-induced mammary carcinoma tumors in rats at 5.1 mg dose; assay type: functional; how it was run: as §4
[9] = target: T1, Estrogen receptor (Mus musculus); assay: Uterotrophic activity in mice as uterus dry weight (mg)/body weight (g) *100 at 1 ug dose; assay type: functional, tissue-based
How it was run: (§5)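 Immature 19-day-old female NMRI mice, groups of 10. Compound dose per animal in olive oil (50 µL) sc on 3 consecutive days. Mice were killed 24 h after the last injection. Uteri were Bouin-fixed 20 h, cleaned, washed with alcoholic LiCl, and dried at 100 °C for 24 h. Effect = uterine dry weight (mg)/body weight (g) ×100; mean ± SD.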

[10] = target: T1, Estrogen receptor (Mus musculus); assay: Anti-uterotrophic activity in mice as uterus dry weight (mg)/body weight (g) *100 at 25 ug dose; assay type: functional, tissue-based
How it was run: (§6)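 Immature female NMRI mice, 19 days old, groups of 10, given sc injections on 3 consecutive days. Each injection held 0.4 μg estrone plus the indole dose per animal, in olive oil (50 μL). Killed 24 h after the last injection. Uteri were fixed in Bouin solution, washed, and dried 24 h at 100 °C. Read-out was uterine dry weight (mg)/body weight (g) × 100, mean ± SD.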

[11] = target: T1, Estrogen receptor (Mus musculus); assay: Percentage inhibition of uterotrophic activity at 1 ug dose; assay type: functional; how it was run: as §1
Rattus norvegicus [12] = organism: Rattus norvegicus; assay: Partial remission (%) of DMBA-induced mammary carcinoma tumors in rats at 5.1 mg dose; assay type: functional; how it was run: as §2
[13] = target: T1, Estrogen receptor (Mus musculus); assay: Uterotrophic activity in mice as uterus dry weight (mg)/body weight (g) *100 at 25 ug dose; assay type: functional, tissue-based; how it was run: as §5
Rattus norvegicus [14] = organism: Rattus norvegicus; assay: Change in DMBA-induced mammary carcinoma tumor area in rats at 5.1 mg dose; -44-333; assay type: functional; how it was run: as §3
[15] = target: T1, Estrogen receptor (Mus musculus); assay: Percentage inhibition of uterotrophic activity at 5 ug dose; assay type: functional; how it was run: as §1
Rattus norvegicus [16] = organism: Rattus norvegicus; assay: Formation of new DMBA-induced mammary carcinoma tumors in rats at 1.7 mg dose; assay type: functional; how it was run: as §4
[17] = target: T1, Estrogen receptor (Mus musculus); assay: Anti-uterotrophic activity in mice as uterus dry weight (mg)/body weight (g) *100 at 1 ug dose; assay type: functional, tissue-based; how it was run: as §6
[18] = target: T1, Estrogen receptor (Mus musculus); assay: Uterotrophic activity in mice as uterus dry weight (mg)/body weight (g) *100 at 125 ug dose; assay type: functional, tissue-based; how it was run: as §5
[19] = target: T1, Estrogen receptor (Mus musculus); assay: Anti-uterotrophic activity in mice as uterus dry weight (mg)/body weight (g) *100 at 5 ug dose; assay type: functional, tissue-based; how it was run: as §6
Rattus norvegicus [20] = organism: Rattus norvegicus; assay: Change in body weight of DMBA-induced mammary carcinoma tumor bearing rats at 5.1 mg dose; assay type: functional
How it was run: (§7)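 DMBA-induced tumor-bearing Sprague-Dawley rats (20 mg DMBA by gavage at 50 days old), randomized when tumor area exceeded 140 mm². Dose per kg was given sc in olive oil, single dose daily Monday to Thursday, double dose Friday. Body weight was measured twice weekly. Read-out was % change in body weight.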

Rattus norvegicus [21] = organism: Rattus norvegicus; assay: Partial remission (%) of DMBA-induced mammary carcinoma tumors in rats at 1.7 mg dose; assay type: functional; how it was run: as §4
[22] = target: T1, Estrogen receptor (Mus musculus); assay: Uterotrophic activity in mice as uterus dry weight (mg)/body weight (g) *100 at 5 ug dose; assay type: functional, tissue-based; how it was run: as §5
Rattus norvegicus [23] = organism: Rattus norvegicus; assay: Change in DMBA-induced mammary carcinoma tumor area in rats at 1.7 mg dose; 318-1054; assay type: functional; how it was run: as §3
Rattus norvegicus [24] = organism: Rattus norvegicus; assay: Percent progressive DMBA-induced mammary carcinoma tumors in rats at 1.7 mg dose; assay type: functional; how it was run: as §2
Rattus norvegicus [25] = organism: Rattus norvegicus; assay: Number of DMBA-induced mammary carcinoma tumors in rats at 5.1 mg dose; assay type: functional; how it was run: as §4
Rattus norvegicus [26] = organism: Rattus norvegicus; assay: Number of DMBA-induced mammary carcinoma tumors in rats at 1.7 mg dose; assay type: functional; how it was run: as §4
Rattus norvegicus [27] = organism: Rattus norvegicus; assay: Percent progressive DMBA-induced mammary carcinoma tumors in rats at 5.1 mg dose; assay type: functional; how it was run: as §2
Rattus norvegicus [28] = organism: Rattus norvegicus; assay: Change in body weight of DMBA-induced mammary carcinoma tumor bearing rats at 1.7 mg dose; assay type: functional; how it was run: as §7
[29] = target: T1, Estrogen receptor (Mus musculus); assay: Anti-uterotrophic activity in mice as uterus dry weight (mg)/body weight (g) *100 at 125 ug dose; assay type: functional, tissue-based; how it was run: as §6
Rattus norvegicus [30] = organism: Rattus norvegicus; assay: Change in body weight of DMBA-induced mammary carcinoma tumor bearing rats at 4 mg dose; assay type: functional; how it was run: as §7
Rattus norvegicus [31] = organism: Rattus norvegicus; assay: Percent progressive DMBA-induced mammary carcinoma tumors in rats at 4 mg dose; assay type: functional; how it was run: as §2
Rattus norvegicus [32] = organism: Rattus norvegicus; assay: Partial remission (%) of DMBA-induced mammary carcinoma tumors in rats at 4 mg dose; assay type: functional; how it was run: as §2
Rattus norvegicus [33] = organism: Rattus norvegicus; assay: Number of DMBA-induced mammary carcinoma tumors in rats at 4 mg dose; assay type: functional; how it was run: as §4
Rattus norvegicus [34] = organism: Rattus norvegicus; assay: Formation of new DMBA-induced mammary carcinoma tumors in rats at 4 mg dose; assay type: functional; how it was run: as §4
Rattus norvegicus [35] = organism: Rattus norvegicus; assay: Complete remission (%) of DMBA-induced mammary carcinoma tumors in rats at 4 mg dose; assay type: functional; how it was run: as §4
Rattus norvegicus [36] = organism: Rattus norvegicus; assay: Change in DMBA-induced mammary carcinoma tumor area in rats at 4 mg dose; -100-47; assay type: functional; how it was run: as §3
Rattus norvegicus [37] = organism: Rattus norvegicus; assay: Change in DMBA-induced mammary carcinoma tumor area in rats at 4 mg dose; assay type: functional; how it was run: as §3
Rattus norvegicus [38] = organism: Rattus norvegicus; assay: Percent unchanged DMBA-induced mammary carcinoma tumors in rats at 4 mg dose; assay type: functional; how it was run: as §2

T1 sequence (O08537 whole entry, looked up): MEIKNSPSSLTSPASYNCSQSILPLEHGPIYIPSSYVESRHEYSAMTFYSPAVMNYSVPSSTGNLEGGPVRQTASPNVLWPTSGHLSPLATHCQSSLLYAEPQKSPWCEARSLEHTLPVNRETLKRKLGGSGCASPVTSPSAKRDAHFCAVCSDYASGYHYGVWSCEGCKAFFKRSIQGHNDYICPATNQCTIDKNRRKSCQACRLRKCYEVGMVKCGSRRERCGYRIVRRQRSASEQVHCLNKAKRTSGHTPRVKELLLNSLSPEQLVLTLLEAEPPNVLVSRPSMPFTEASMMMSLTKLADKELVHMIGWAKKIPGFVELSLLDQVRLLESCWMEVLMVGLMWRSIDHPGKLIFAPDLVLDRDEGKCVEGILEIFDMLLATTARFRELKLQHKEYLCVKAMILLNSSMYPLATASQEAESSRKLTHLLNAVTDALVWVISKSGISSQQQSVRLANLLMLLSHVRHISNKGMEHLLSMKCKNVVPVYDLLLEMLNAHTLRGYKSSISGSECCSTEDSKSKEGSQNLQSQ
T1 sequence (P19785 whole entry, looked up): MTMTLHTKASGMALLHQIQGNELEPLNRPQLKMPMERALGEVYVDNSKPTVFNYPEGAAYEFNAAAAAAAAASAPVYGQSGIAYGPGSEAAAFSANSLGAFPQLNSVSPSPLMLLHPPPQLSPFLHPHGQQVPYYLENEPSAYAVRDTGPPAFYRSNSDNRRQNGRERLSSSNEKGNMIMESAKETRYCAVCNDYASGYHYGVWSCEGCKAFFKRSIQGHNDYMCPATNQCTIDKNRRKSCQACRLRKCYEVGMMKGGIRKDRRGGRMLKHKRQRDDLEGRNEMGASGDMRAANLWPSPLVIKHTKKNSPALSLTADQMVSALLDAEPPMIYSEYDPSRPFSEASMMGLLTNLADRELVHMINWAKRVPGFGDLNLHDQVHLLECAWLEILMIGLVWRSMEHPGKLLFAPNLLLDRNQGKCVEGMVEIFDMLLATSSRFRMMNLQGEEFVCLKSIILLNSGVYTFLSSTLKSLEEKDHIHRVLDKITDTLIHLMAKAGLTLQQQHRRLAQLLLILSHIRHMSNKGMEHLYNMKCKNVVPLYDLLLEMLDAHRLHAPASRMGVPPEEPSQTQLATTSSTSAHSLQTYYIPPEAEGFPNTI

## CC(=O)Oc1ccc(-c2c(C)c3cc(OC(C)=O)ccc3n2C)cc1
[1]
  inhibition: 42%
Rattus norvegicus [2]
  Static tumors: 15%
Rattus norvegicus [3]
  Change of tumor area: 9% and 18%
[4]
  inhibition: 62%
Rattus norvegicus [5]
  Static tumors: 19%
Rattus norvegicus [6]
  Complete remission: 32%
Rattus norvegicus [7]
  Change of tumor area: 577%
Rattus norvegicus [8]
  New tumors: 37
[9]
  Uterotrophic effect: 13.7
[10]
  Anti-uterotrophic effect: 36.6
[11]
  inhibition: 33%
Rattus norvegicus [12]
  Partial remission: 10%
[13]
  Uterotrophic effect: 16.1
Rattus norvegicus [14]
  Change of tumor area: -44%
[15]
  inhibition: 35%
Rattus norvegicus [16]
  New tumors: 38
[17]
  Anti-uterotrophic effect: 40
[18]
  Uterotrophic effect: 20.9
[19]
  Anti-uterotrophic effect: 39.2
Rattus norvegicus [20]
  Change of body weight: 0%
Rattus norvegicus [21]
  Partial remission: 6%
[22]
  Uterotrophic effect: 14.6
Rattus norvegicus [23]
  Change of tumor area: 318%
Rattus norvegicus [24]
  Progressed tumors: 70%
Rattus norvegicus [25]
  No. of tumors: 37
Rattus norvegicus [26]
  No. of tumors: 29
Rattus norvegicus [27]
  Progressed tumors: 39%
Rattus norvegicus [28]
  Change of body weight: 2%
[29]
  Anti-uterotrophic effect: 28.8

## CCc1c(-c2ccc(OC(C)=O)cc2)n(C)c2cc(OC(C)=O)ccc12
[1]
  inhibition: 56%
Rattus norvegicus [30]
  Change of body weight: -7%
[4]
  inhibition: 52%
Rattus norvegicus [31]
  Progressed tumors: 7%
Rattus norvegicus [32]
  Partial remission: 29%
Rattus norvegicus [33]
  No. of tumors: 18
Rattus norvegicus [34]
  New tumors: 10
Rattus norvegicus [35]
  Complete remission: 43%
Rattus norvegicus [36]
  Change of tumor area: -100%
[9]
  Uterotrophic effect: 13.2
[10]
  Anti-uterotrophic effect: 33.5
[11]
  inhibition: 17%
[13]
  Uterotrophic effect: 20.4
[15]
  inhibition: 14%
[17]
  Anti-uterotrophic effect: 47.6
[18]
  Uterotrophic effect: 30
[19]
  Anti-uterotrophic effect: 48.8
[22]
  Uterotrophic effect: 16.2
Rattus norvegicus [37]
  Change of tumor area: -88%
[29]
  Anti-uterotrophic effect: 34.7
Rattus norvegicus [38]
  Static tumors: 21%
